The list is not random: actives were taken first. Their share in the collection is about 3.5%.
MrgX1 antag – antagonists of human MrgX1 receptor | Q96LB2 | MRGX1-HEK293 calcium flux, Fluo-4, BAM8-22 antagonism; hits give low values | B-score at 10 µM | 1.3% of 310,000 active;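 active = calcium-response B-score plate-corrected more than 3 library SD below zero, starting fluorescence within 5 deviations, no agonist response on first addition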;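 note: peak minus trough fluorescence over baseline after final BAM8-22 challenge near maximal dose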
Target sequence (Q96LB2 whole entry, looked up): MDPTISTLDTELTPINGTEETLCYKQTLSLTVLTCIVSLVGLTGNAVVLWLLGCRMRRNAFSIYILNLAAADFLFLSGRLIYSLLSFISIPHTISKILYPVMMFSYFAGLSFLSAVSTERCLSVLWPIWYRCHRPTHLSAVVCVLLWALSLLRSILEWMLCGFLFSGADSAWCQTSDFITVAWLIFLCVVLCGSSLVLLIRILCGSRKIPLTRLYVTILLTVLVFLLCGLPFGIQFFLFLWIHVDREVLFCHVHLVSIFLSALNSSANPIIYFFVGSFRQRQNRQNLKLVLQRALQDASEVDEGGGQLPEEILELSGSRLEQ
RGS4 pot – potentiators or activators of RGS4; HEK293 M3R/inducible RGS4, carbachol calcium flux Fluo4; hits give low values; B-score at 10 µM; 0.92% of 310,000 active; AID 463111;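 active = B-score of the integrated calcium signal more than 4 SD below the library mean, with starting fluorescence not abnormally high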;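 note: negative B-score means reduced calcium response which marks RGS4 activation or potentiation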
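Material: Inducible-RGS4 HEK293 cells carrying M3 receptor; also added: carbachol at ECmax as muscarinic agonist stimulus; incubation: compound preincubation 20 min at room temperature before agonist; signal: Fluo4-AM (2 µM) calcium-flux fluorescence, kinetic read; measure: integrated calcium ratio converted to B score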
MrgX1 ag – activates human MrgX1 receptor signaling; Q96LB2; MrgX1-HEK293 cells, Fluo-4 calcium fluorescence, agonist mode; hits give high values; B-score at 10 µM; 0.44% of 310,000 active; AID 588627;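 active = calcium response B-score plate-corrected fluorescence ratio at least 3 library SD, with starting fluorescence B-score inside 5 SD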
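times = overnight plating, then 30 min 37 °C plus 30 min room-temperature dye loading | assay system = stable human MrgX1 HEK293 cell line | input = fifteen thousand cells per well | signal = kinetic calcium dye fluorescence, Fluo-4 NW | dosing = compound delivered in addition one of three | read-out = B-scored fluorescence response ratio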
MrgX1 PAM – allosterically activates human MrgX1 receptor signaling | Q96LB2 | MrgX1-HEK293, Fluo-4 calcium flux, FDSS; hits give high values | B-score at 10 µM | 0.63% of 310,000 active | AID 588675;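 active = plate-corrected calcium response at least 3 library SD above typical, normal starting fluorescence, not activating the receptor alone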;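 note: compound read alongside a low EC10 to EC30 dose of BAM8-22 agonist; peak minus trough fluorescence over baseline measured at the second addition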
RGS4 block – inhibitors of human RGS4 | P49798 | HEK293 M3R/RGS4 inducible, Fluo-4 calcium flux; hits give high values; triggered by carbachol at its EC20 | B-score at 10 µM | 0.45% of 310,000 active | AID 463165;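 active = B-score, a plate-corrected calcium signal, over three deviations above library mean, with baseline fluorescence within five deviations of library mean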;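 note: RGS4 expression induced by doxycycline in cells with stable M3 receptor; B-score is computed from the integrated fluorescence ratio over baseline after carbachol; higher B-score means a larger calcium signal and so more RGS4 inhibition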
Target sequence (P49798 whole entry, looked up): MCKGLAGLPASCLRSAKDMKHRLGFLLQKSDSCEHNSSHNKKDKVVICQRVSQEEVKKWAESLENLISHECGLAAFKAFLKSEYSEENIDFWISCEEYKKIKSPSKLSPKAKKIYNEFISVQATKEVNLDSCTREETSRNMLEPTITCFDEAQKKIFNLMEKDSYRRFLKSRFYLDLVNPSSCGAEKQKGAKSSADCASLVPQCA
MrgX1 allo conf – reconfirmed allosteric activator of human MrgX1 receptor | activation (ratio percentage), % at 10 µM | 13% of 1,200 active | shares compounds with MrgX1 PAM | MrgX1-HEK293, Fluo-4 calcium fluorescence, FDSS;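 active = ratio at least 3 SD above the weak peptide control, stable starting fluorescence, no direct agonism earlier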;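 note: compound followed by low BAM8-22 agonist challenge near EC20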
HEK293 Ca flux – MrgX1 antagonist counter-screen hit in parental HEK293 cells; fluorescence ratio F(max-min)/F0 at 10 µM; shares compounds with MrgX1 antag; Fluo-4 calcium fluorescence, FDSS; 2% of 4,000 active;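 active = duplicate-averaged calcium fluorescence ratio at least three times the standard deviation of buffer wells, a nonspecific response in parental cells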
HEK293 Ca counter – MrgX1 allosteric activator counter-screen hit in parental HEK293 cells. shares compounds with MrgX1 antag. parental HEK293 calcium flux, Fluo-4 fluorescence ratio; hits give high values. 0.4% of 4,000 active. fluorescence ratio F(max-min)/F0 at 10 µM;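 active = calcium fluorescence ratio, averaged over duplicates, at least 3 SD of the buffer-well ratio, meaning a nonspecific response in receptor-free cells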;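 note: untransfected parental HEK293 lacking MrgX1 used as counterscreen for MrgX1 allosteric activators; fluorescence change taken during the second addition on a kinetic imager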
HEK293 Ca cntr2 – activity in parental HEK293 cells lacking MrgX1 receptor; Fluo-4 calcium fluorescence (FDSS); hits give high values; fluorescence ratio F(max-min)/F0 at 10 µM; AID 624115; shares compounds with MrgX1 antag; 8.7% of 4,000 active;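 active = calcium fluorescence ratio at least three times the spread of buffer wells, meaning a non-specific response in parental cells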
Numbers without * were called inactive; i = inactive; nt = not tested or not shown.

SMILES	MrgX1 antag	RGS4 pot	MrgX1 ag	MrgX1 PAM	RGS4 block	MrgX1 allo conf	HEK293 Ca flux	HEK293 Ca counter	HEK293 Ca cntr2
Cc1nc2ccc3nc(NC(=O)C4COc5ccccc5O4)sc3c2s1 (configuration not stated)	i	i	i	8.1*	i	7.8%*	i	i	i
Nc1ccc(Oc2cccc(Oc3ccc(N)cc3)c2)cc1	i	i	i	i	i	nt	nt	nt	nt
C=C(C)COc1ccc(-c2[nH]ncc2-c2ccccc2OC)c(O)c1	i	i	i	18*	i	i	i	i	i
Cc1noc(C)c1COc1ccc(C(=O)OCC(N)=O)cc1	i	i	i	i	i	nt	nt	nt	nt
Cn1c(=O)c2c(nc(N3CCCCCC3)n2CCSc2nc3ccccc3o2)n(C)c1=O	i	i	i	7.1*	i	i	i	i	i
CCN1C(=O)C(=O)N(Cc2ccc(OC)c(F)c2)C1=O	i	i	i	i	i	nt	nt	nt	nt
Cc1cccc(NC(=O)C2CCCN(S(=O)(=O)c3cccs3)C2)c1C (configuration not stated)	i	i	i	i	i	nt	nt	nt	nt
O=C1C(=O)N(CCN2CCOCC2)C(c2ccncc2)/C1=C(/O)c1ccc2c(c1)OCO2 (configuration not stated)	i	i	i	7.7*	i	i	i	i	i
CCCc1cc(-c2n[nH]c(=S)n2-c2cccc(C)c2)cs1	i	i	i	8*	i	i	i	i	i
Nc1ncnc2c1ncn2[C@@H]1O[C@H](CO)C[C@@H]1O	i	i	i	i	i	nt	nt	nt	nt
CNC(=O)COc1ccc(S(=O)(=O)Nc2ccc(C)cc2)cc1	i	i	i	i	i	nt	nt	nt	nt
CC12CCC(C(=O)Nc3nc4ccccc4s3)(OC1=O)C2(C)C (configuration not stated)	i	i	i	29*	i	2.1%*	i	i	i
Nc1ccc(Oc2ccc(Br)cc2)cc1	i	i	i	8.4*	i	i	i	i	i
O=C(CCn1c(=S)oc2ccccc21)NC1CCCCCC1	i	i	i	7*	i	i	i	i	i
COc1ccc(N2C(=O)[C@H]3[C@@H](C2=O)C2c4ccccc4C=NN2[C@H]3C(=O)C(C)(C)C)cc1 (some centres not stated)	i	i	i	i	i	nt	nt	nt	nt
COc1ccc(-c2nnc(NC(=O)c3ccc(S(=O)(=O)N4COCC4(C)C)cc3)o2)cc1	i	i	i	7*	i	i	i	i	i
CC(=O)Nc1cccc(-c2csc(Nc3ccc(Cl)cn3)n2)c1	i	i	i	i	i	nt	nt	nt	nt
CCc1ccc(Oc2cc(Cl)nc(N)n2)cc1	i	i	i	12*	i	i	i	i	i
CCOc1ccccc1NC(=O)CSc1ccccc1	i	i	i	6.9*	i	i	i	i	i
Cn1c(=O)c2c(nc(CN3CCc4ccccc4C3)n2Cc2ccccc2F)n(C)c1=O	i	i	i	25*	i	38%*	i	i	i
Cc1cc(C)nc(NS(=O)(=O)c2ccc(N=NN(C)C)cc2)n1	i	i	i	i	i	nt	nt	nt	nt
COc1cccc(NC(=O)Cn2c(=O)n(CC3CCCO3)c(=O)c3ccccc32)c1 (configuration not stated)	i	i	i	i	i	nt	nt	nt	nt
CCOc1ccc(S(=O)(=O)N2CCC(C(=O)N3CCc4ccccc4C3)CC2)cc1	i	i	i	i	i	nt	nt	nt	nt
Cc1cccc(N(C)C(=O)c2cnn(-c3ccccc3)c2C)c1	i	i	i	13*	i	i	i	i	i
COc1ccccc1-n1cc(-c2ccccc2)c2c(=S)nc[nH]c21	i	i	i	16*	i	i	i	i	i
